Holding throughout (type): functional, cell-based
One test deals with HL-60. Put plainly: Cytotoxicity against human HL60 cells after 48 hrs by MTT assay. Particulars: HL-60, 48 h. The gist of the method: (§1)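 HL-60 (promyelocytic) and NALM-6 (lymphoblastic) human leukemia cells in RPMI 1640 with 10% heat-inactivated FBS, streptomycin/penicillin, 37 °C, 5% CO2; exponentially growing cells seeded 8 × 10^3/well. Compounds from fresh DMSO stocks diluted in medium, 10^-7 to 10^-3 M, 46 h, then MTT 2 h; formazan dissolved in 20% SDS/50% DMF pH 4.7, A562/630. IC50 from concentration-response curves, ≥3 experiments.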

The test system of a further test is L1210. The experiment in a line: Cytotoxicity against mouse L1210 cells after 48 hrs by MTT assay. Particulars: L1210, 48 h. The method in brief:
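Mouse L-1210 leukemia cells in RPMI 1640 with 10% FCS, gentamycin 50 µg/mL and 0.02 M HEPES; seeded at 1.5 × 10^3 cells/mL, drug added after 24 h, then 48 h further incubation. Cell number relative to untreated control by tetrazolium dye method; IC50 from concentration-survival curves by non-linear (quasi-Newton) fitting, mean of at least three experiments.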

The next test has as its system NALM-6. Put plainly: Cytotoxicity against human NALM6 cells after 48 hrs by MTT assay. To be noted: NALM-6, 48 h. The method in brief:
as §1

In the case of `C=C1C(=O)OC(C)CC1c1ccccc1OC` (stereo not drawn), the IC50 came to 6.44 µM in the test with HL-60, 2100 nM in the test with L1210 and 6.26 µM with NALM-6.

On to `C=C1C(=O)OC(C)CC1C(C)C` (stereo not drawn), for which the IC50 was found to be 61.2 µM with HL-60, 44400 nM with L1210 and 56.4 µM with NALM-6.

In the case of `C=C1C(=O)OC(C)CC1C1CCCCC1` (stereo not drawn), the IC50 came out at 40.6 µM with HL-60, 13000 nM with L1210 and 15.8 µM in the test on NALM-6.

Take `C=C1C(=O)OC(C)CC1c1ccc([N+](=O)[O-])cc1` (stereo not drawn): the half-maximal inhibitory concentration (IC50) with HL-60 was determined as 6.12 µM; in the test on L1210 it was 1200 nM; in the test on NALM-6, 3.42 µM.

Consider `C=C1C(=O)OC(C)CC1c1ccc(Br)cc1` (stereo not drawn), for which the IC50 with HL-60 was 4.77 µM; in the test with L1210, 1750 nM; in the test on NALM-6, 4.51 µM.

Consider `C=C1C(=O)OC(C)CC1c1ccc(OC)cc1` (stereo not drawn), for which the IC50 with HL-60 was 5.95 µM; with L1210 it was 800 nM; with NALM-6, 5.76 µM.

As for `C=C1C(=O)OC(C)CC1c1ccc2c(c1)OCO2` (stereo not drawn), the IC50 with HL-60 came to 5.52 µM; in the test with L1210, 7000 nM; in the test with NALM-6 it was 5.46 µM.

As for `C=C1C(=O)O[C@H](C)[C@@H]1c1ccc([N+](=O)[O-])cc1`, the IC50 in the test with HL-60 was 21.7 µM; with L1210 it was 1900 nM; in the test on NALM-6, 3.77 µM.

In the case of `C=C1C(=O)O[C@H](C)[C@@H]1c1ccc2c(c1)OCO2` (relative stereo), the IC50 is 33.3 µM in the test on HL-60, 1400 nM in the test with L1210 and 4.7 µM in the test with NALM-6.

For the compound `C=C1C(=O)O[C@H](C)[C@@H]1c1ccc(OC)cc1` (relative stereo), the IC50 with HL-60 amounted to 4.82 µM; with L1210 it was 4400 nM; in the test on NALM-6, 5.59 µM.

`C=C1C(=O)O[C@H](C)[C@@H]1c1ccc(C)cc1` (relative stereo): the results for the concentration for half-maximal inhibition (IC50) in the test with HL-60, with L1210 and with NALM-6 were 5.62 µM, 5500 nM and 5.97 µM, respectively.

With `C=C1C(=O)O[C@@H](C)[C@@H]1c1ccc(OC)cc1` (relative stereo), the figures for the IC50 in the test with HL-60, in the test with L1210 and in the test on NALM-6 were 5.56 µM, 1950 nM and 5.42 µM, respectively.

Take `C=C1C(=O)O[C@@H](C)[C@@H]1c1ccc(C)cc1` (relative stereo): the IC50 in the test with HL-60 amounted to 5.01 µM; in the test with L1210, 1500 nM; in the test on NALM-6, 4.39 µM.

On to `C=C1C(=O)O[C@H](C)[C@@H]1c1ccc(Br)cc1` (relative stereo), for which the IC50 is 4.28 µM with HL-60, 7800 nM in the test with L1210 and 4.25 µM in the test on NALM-6.

In the case of `C=C1C(=O)O[C@@H](C)[C@@H]1c1ccc2c(c1)OCO2` (relative stereo), the IC50 in the test on HL-60 is 5.35 µM; with L1210, 800 nM; in the test with NALM-6, 5 µM.

On to `C=C1C(=O)O[C@@H](C)[C@@H]1c1ccc(Br)cc1` (relative stereo), for which the IC50 in the test with HL-60 turned out to be 6.66 µM; with L1210, 580 nM; in the test with NALM-6, 1.1 µM.

Source of the values: ChEMBL document CHEMBL1154747, “Synthesis and cytotoxic evaluation of beta-alkyl or beta-aryl-delta-methyl-alpha-methylene-delta-lactones. Comparison with the corresponding gamma-lactones” (Eur J Med Chem, 2010).
